Measured values: PubChem BioAssay AID488936 (Broad Institute, 2010)
Activity calls are given as the source filed them.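 The calls were made as follows: active = compounds lowering caspase luminescence whose fitted AC50 is at most ten times their top valid dose; inconclusive = flat partial inhibition or a poor quality curve fit; inactive = the rest.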

Test: suppressors of cytokine-driven caspase-3/7 activity, dose response, orthogonal assay for beta-cell apoptosis inhibitor project, INS-1E rat cells, dry powder, set 2 (AID 488936)
Details: INS-1E cytokine-induced caspase-3/7 luminescence, 48 h
Method in brief: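 Assay system: rat INS-1E insulinoma cells. Also added: IFN-gamma, TNF-alpha and IL-1β cytokine cocktail. Timing: 48 h cytokine plus compound exposure, then 1 h reagent, room temperature. Technique: Caspase-Glo 3/7 luminescence. Read-out: Caspase-3/7 IC50 from dose-response. Control set: SAHA positive control.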

Structure (SMILES)	activity change, negative = inhibition (at 26 µM (top of the series))	activity change, negative = inhibition (at 23.5 µM (top of the series))
COc1ccc(S(=O)(=O)N(C)C[C@@H]2Oc3c(NC(=O)Nc4ccc5c(c4)OCO5)cccc3C(=O)N([C@@H](C)CO)C[C@H]2C)cc1	-4.99% (inactive)	
COc1ccc(S(=O)(=O)N(C)C[C@@H]2Oc3c(NC(=O)Nc4ccc(F)cc4)cccc3C(=O)N([C@@H](C)CO)C[C@H]2C)cc1		-9.69% (inactive)
C[C@@H]1CN([C@@H](C)CO)C(=O)c2cccc(NC(=O)Nc3cccc4ccccc34)c2O[C@H]1CN(C)S(=O)(=O)c1cccc(F)c1	6.97% (inactive)	
COc1ccc(S(=O)(=O)N(C)C[C@@H]2Oc3c(NS(=O)(=O)c4ccc(F)cc4)cccc3C(=O)N([C@@H](C)CO)C[C@H]2C)cc1	-9.27% (inactive)	
COc1ccc(S(=O)(=O)N(C)C[C@@H]2Oc3c(NC(=O)NC4CCCCC4)cccc3C(=O)N([C@@H](C)CO)C[C@H]2C)cc1	-7.02% (inactive)	
C[C@@H]1CN([C@@H](C)CO)C(=O)c2cccc(NC(=O)Nc3ccc(F)cc3)c2O[C@H]1CN(C)S(=O)(=O)c1ccc(F)cc1	-8.56% (inactive)	
COc1ccc(S(=O)(=O)N(C)C[C@@H]2Oc3c(NC(=O)Nc4cccc5ccccc45)cccc3C(=O)N([C@@H](C)CO)C[C@H]2C)c(OC)c1	-12.9% (inactive)	
C[C@@H]1CN([C@@H](C)CO)C(=O)c2cccc(NS(=O)(=O)c3ccccc3)c2O[C@H]1CN(C)Cc1ccc(C(F)(F)F)cc1	7.22% (inactive)	
COc1ccc(S(=O)(=O)N(C)C[C@@H]2Oc3c(NC(=O)c4nc5ccccc5s4)cccc3C(=O)N([C@@H](C)CO)C[C@H]2C)cc1	-4.53% (inactive)	
COc1ccc(S(=O)(=O)N(C)C[C@@H]2Oc3c(NC(=O)Nc4cccc5ccccc45)cccc3C(=O)N([C@@H](C)CO)C[C@H]2C)cc1OC	-11.6% (inactive)	
COc1ccc(S(=O)(=O)N(C)C[C@@H]2Oc3c(NC(=O)NC(C)C)cccc3C(=O)N([C@@H](C)CO)C[C@H]2C)cc1	-8.08% (inactive)	
COc1ccc(NC(=O)N(C)C[C@@H]2Oc3c(NC(=O)Nc4cccc5ccccc45)cccc3C(=O)N([C@@H](C)CO)C[C@H]2C)cc1	18.3% (inactive)	
C[C@@H]1CN([C@@H](C)CO)C(=O)c2cccc(NC(=O)Nc3cccc4ccccc34)c2O[C@H]1CN(C)S(C)(=O)=O	-7.6% (inactive)	
COc1ccc(S(=O)(=O)N(C)C[C@@H]2Oc3c(cccc3N(C)C)C(=O)N([C@@H](C)CO)C[C@H]2C)cc1		-4.48% (inactive)
COc1ccc(S(=O)(=O)N(C)C[C@@H]2Oc3c(NC(=O)Nc4ccc(F)cc4)cccc3C(=O)N([C@H](C)CO)C[C@H]2C)cc1	-6.01% (inactive)	
COc1ccc(S(=O)(=O)N(C)C[C@@H]2Oc3c(NS(=O)(=O)c4ccc(C)cc4)cccc3C(=O)N([C@@H](C)CO)C[C@H]2C)cc1		-2.16% (inactive)
C[C@@H]1CN([C@@H](C)CO)C(=O)c2cccc(NC(=O)Nc3ccc(F)cc3)c2O[C@H]1CN(C)S(=O)(=O)c1ccc(Cl)cc1	-5.69% (inactive)	
COc1ccccc1S(=O)(=O)N(C)C[C@@H]1Oc2c(NC(=O)Nc3cccc4ccccc34)cccc2C(=O)N([C@@H](C)CO)C[C@H]1C	-13% (inactive)	
COc1ccc(S(=O)(=O)N(C)C[C@@H]2Oc3c(NC(=O)Nc4cccc5ccccc45)cccc3C(=O)N([C@@H](C)CO)C[C@H]2C)cc1Cl	12.6% (inactive)	
C[C@@H]1CN([C@@H](C)CO)C(=O)c2cccc(NC(=O)Nc3cccc4ccccc34)c2O[C@H]1CN(C)S(=O)(=O)c1ccc(Cl)cc1	6.46% (inactive)	

Structure (SMILES)	activity change, negative = inhibition (at 26 µM (top of the series))	activity change, negative = inhibition (at 23.5 µM (top of the series))
COc1ccc(S(=O)(=O)N(C)C[C@@H]2Oc3c(NC(=O)Nc4c(C)noc4C)cccc3C(=O)N([C@@H](C)CO)C[C@H]2C)cc1	-11.7% (inactive)	
C[C@@H]1CN([C@@H](C)CO)C(=O)c2cccc(NC(=O)Nc3cccc4ccccc34)c2O[C@H]1CN(C)C(=O)NC1CCCCC1	27.4% (inactive)	
COc1ccc(S(=O)(=O)N(C)C[C@@H]2Oc3c(NS(=O)(=O)c4ccccc4)cccc3C(=O)N([C@@H](C)CO)C[C@H]2C)cc1	-6.46% (inactive)	
C[C@@H]1CN([C@@H](C)CO)C(=O)c2cccc(NC(=O)Nc3cccc4ccccc34)c2O[C@H]1CN(C)S(=O)(=O)c1ccc2c(c1)OCC2	3.67% (inactive)	
C[C@@H]1CN([C@@H](C)CO)C(=O)c2cccc(NC(=O)Nc3cccc4ccccc34)c2O[C@H]1CN(C)S(=O)(=O)c1ccc2ncsc2c1	-18.8% (inactive)	
C[C@@H]1CN([C@@H](C)CO)C(=O)c2cccc(NC(=O)Nc3cccc4ccccc34)c2O[C@H]1CN(C)S(=O)(=O)c1cccs1	4.63% (inactive)	
C[C@@H]1CN([C@@H](C)CO)C(=O)c2cccc(NC(=O)Nc3cccc4ccccc34)c2O[C@H]1CN(C)S(=O)(=O)c1ccc2c(c1)oc(=O)n2C	0.941% (inactive)	
Cc1ccc(S(=O)(=O)N(C)C[C@H]2Oc3c(NC(=O)Nc4cccc5ccccc45)cccc3C(=O)N([C@@H](C)CO)C[C@@H]2C)cc1	29.7% (inactive)	
COc1ccc(S(=O)(=O)N(C)C[C@@H]2Oc3ccc(NC(=O)Nc4cccc5ccccc45)cc3C(=O)N([C@@H](C)CO)C[C@H]2C)cc1	5.17% (inactive)	
COc1ccc(S(=O)(=O)Nc2cccc3c2O[C@@H](CN(C)S(=O)(=O)c2ccc(OC)cc2)[C@H](C)CN([C@@H](C)CO)C3=O)cc1	-1.2% (inactive)	
C[C@@H]1CN([C@@H](C)CO)C(=O)c2cccc(NC(=O)Nc3cccc4ccccc34)c2O[C@H]1CN(C)C(=O)Nc1ccc2c(c1)OCO2	32.4% (inactive)	
COc1ccc(S(=O)(=O)N(C)C[C@H]2Oc3c(NC(=O)Nc4cccc5ccccc45)cccc3C(=O)N([C@H](C)CO)C[C@H]2C)cc1	-14.4% (inactive)	
C[C@@H]1CN([C@H](C)CO)C(=O)c2cccc(NC(=O)Nc3cccc4ccccc34)c2O[C@H]1CN(C)S(=O)(=O)c1ccc(Cl)cc1	-4.82% (inactive)	
COc1ccc(NC(=O)Nc2cccc3c2O[C@@H](CN(C)S(=O)(=O)c2ccc(OC)cc2)[C@H](C)CN([C@@H](C)CO)C3=O)cc1	-9.51% (inactive)	
C[C@@H]1CN([C@H](C)CO)C(=O)c2cccc(NC(=O)Nc3ccccc3)c2O[C@H]1CN(C)S(=O)(=O)c1ccc(F)cc1	-4.27% (inactive)	
C[C@@H]1CN([C@@H](C)CO)C(=O)c2cccc(NC(=O)Nc3ccccc3)c2O[C@H]1CN(C)S(=O)(=O)c1ccc(Cl)cc1	-7.25% (inactive)	
COc1ccc(S(=O)(=O)N(C)C[C@H]2Oc3c(NC(=O)Nc4cccc5ccccc45)cccc3C(=O)N([C@@H](C)CO)C[C@@H]2C)cc1	-9.65% (inactive)	
COc1ccc(S(=O)(=O)N(C)C[C@H]2Oc3c(NC(=O)Nc4cccc5ccccc45)cccc3C(=O)N([C@H](C)CO)C[C@@H]2C)cc1	3.23% (inactive)	
C[C@@H]1CN([C@@H](C)CO)C(=O)c2cccc(NC(=O)Nc3cccc4ccccc34)c2O[C@H]1CN(C)C(=O)Nc1ccc(F)cc1	19.9% (inactive)	
N#Cc1ccc2cc(Br)c(C(F)(F)P(=O)(O)O)cc2c1	-14.1% (inactive)	
